The source of these data is ChEMBL document CHEMBL4828745, “Discovery and Structure-Activity Relationships of Quinazolinone-2-carboxamide Derivatives as Novel Orally Efficacious Antimalarials” (J Med Chem, 2021).

Structures are written as SMILES.

The test system of data set [1] is Plasmodium falciparum. The data set can be described thus: Antimalarial activity against Plasmodium falciparum Dd2 harbouring Pf-crt, Pf-mdrl,Pf-dhfr, Pf-dhps mutated loci assessed as inhibition of parasite growth incubated for […] by [3H]hypoxanthine incorporation assay based liquid scintillation counting method. The class given is functional, organism-based. The essentials: (§1)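 Drug-resistant laboratory P. falciparum strains were compared against the sensitive strain NF54. Growth inhibition was read by a modified [3H]hypoxanthine incorporation assay over 72 h. IC50 is the mean of two independent biological replicates. Chloroquine and artesunate served as controls.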

Data set [2] deals with Plasmodium falciparum. The data set can be described thus: Antimalarial activity against Plasmodium falciparum TM90C2b harbouring Pf-crt, Pf-mdrl,Pfd-hfr, Pf-cytbQ0 mutated loci assessed as inhibition of parasite growth incubated for […] by [3H]hypoxanthine incorporation assay based liquid scintillation counting method. The class given is functional, organism-based. The essentials: as §1

Data set [3] relates to Plasmodium falciparum. The data set can be described thus: Antimalarial activity against Plasmodium falciparum Cam3.1 harbouring Pf-crt, Pf-mdrl,Pf-dhfr, Pf-dhps, pf-kelch13 mutated loci assessed as inhibition of parasite growth incubated for […] by [3H]hypoxanthine incorporation assay based liquid scintillation counting method. It is filed as functional, organism-based. The essentials: as §1

The target in data set [4] is T1, Interstitial collagenase (Homo sapiens) (UniProt P03956).
T1 sequence (whole entry): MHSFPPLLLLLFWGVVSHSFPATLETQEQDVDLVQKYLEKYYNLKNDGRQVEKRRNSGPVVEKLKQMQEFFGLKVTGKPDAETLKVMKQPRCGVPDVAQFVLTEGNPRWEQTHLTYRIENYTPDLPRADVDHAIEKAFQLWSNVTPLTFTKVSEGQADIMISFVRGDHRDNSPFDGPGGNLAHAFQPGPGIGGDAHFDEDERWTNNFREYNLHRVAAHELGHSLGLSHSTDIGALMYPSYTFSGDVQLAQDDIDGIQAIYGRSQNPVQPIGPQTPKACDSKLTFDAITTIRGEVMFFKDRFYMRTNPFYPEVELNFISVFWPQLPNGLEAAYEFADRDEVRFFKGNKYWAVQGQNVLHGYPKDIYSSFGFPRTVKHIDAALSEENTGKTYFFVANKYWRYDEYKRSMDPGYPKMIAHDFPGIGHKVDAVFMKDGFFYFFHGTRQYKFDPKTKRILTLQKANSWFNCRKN
The data set can be described thus: Inhibition of human MMP1 assessed as fluorescence intensity using DNP-Pro-Cha-Gly-Cys(Me)-His-Ala-Lys(n-Me-Abz)-NH2 as substrate at 10 uM incubated for 20 mins relative to control.

Data set [5] concerns the target Matrix metalloproteinase-14 (Homo sapiens) (UniProt P50281). Put plainly: Inhibition of human MMP14 assessed as fluorescence intensity using Mca-Pro-Leu-Ala-Cys(p-OmeBz)-Trp-Ala-Arg(Dpa)-NH2 as substrate at 10 uM incubated for 60 mins relative to control.
Data set [6] can be described thus: AUC (0 to infinity) in Sprague-Dawley rat at 1 mg/kg, iv by LC-MS analysis. The arrangement: route intravenous, time infinity, dose 1 mg/kg. It is filed as ADME, organism-based. The note with it: in vivo. The essentials:
(§2)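 Male Sprague Dawley rats (n = 3) dosed IV at 1 mg/kg with the Na·4H2O salt in 50% DMA/50% PEG400. Plasma concentration–time profiles were obtained, and non-compartmental parameters are given as mean ± SD.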

Data set [7] in a line: AUC (0 to infinity) in Sprague-Dawley rat at 5.6 mg/kg, po by LC-MS analysis. The class given is ADME, organism-based. Details: time infinity, route oral, dose 5.6 mg/kg. The note with it: in vivo. The essentials: (§3)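 Male Sprague Dawley rats (n = 3) dosed orally at 5.6 mg/kg with the Na·4H2O salt suspended in 0.5% methyl cellulose in water. Plasma was sampled over time. Bioavailability was taken relative to the 1 mg/kg IV arm.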

Data set [8] in a line: Oral bioavailability in Sprague-Dawley rat at 5.6 mg/kg by LC-MS analysis. The class given is ADME, organism-based. The note with it: in vivo. The essentials:
as §3

A short description of data set [9]: Cmax in Sprague-Dawley rat at 5.6 mg/kg, po by LC-MS analysis. The class given is ADME, organism-based. Details: route oral, dose 5.6 mg/kg. As to conditions: in vivo. The essentials: as §3
Data set [10] is described as follows: Tmax in Sprague-Dawley rat at 5.6 mg/kg, po by LC-MS analysis. It is filed as ADME, organism-based. As to conditions: in vivo. The essentials:
as §3

Data set [11] in a line: Half life in Sprague-Dawley rat at 1 mg/kg, iv by LC-MS analysis. The class given is ADME, organism-based. The note with it: in vivo. The essentials: as §2
Data set [12] in a line: Half life in Sprague-Dawley rat at 5.6 mg/kg, po by LC-MS analysis. It is filed as ADME, organism-based. As to conditions: in vivo. The essentials:
as §3

Data set [13] in a line: Plasma clearance in Sprague-Dawley rat at 1 mg/kg, iv by LC-MS analysis. The class given is ADME, organism-based. The essentials: as §2
Data set [14] is described as follows: Volume of distribution at steady state in Sprague-Dawley rat plasma at 1 mg/kg, iv by LC-MS analysis. It is filed as ADME, organism-based. The note with it: read-out: Vdss. The essentials: as §2
Data set [15] in a line: AUC (0 to infinity) in Swiss outbred mouse at 0.95 mg/kg, iv by LC-MS analysis. It is filed as ADME, organism-based. Details: route intravenous, time infinity, dose 0.95 mg/kg. As to conditions: in vivo.
The nature of data set [16]: Plasma clearance in Swiss outbred mouse at 0.95 mg/kg, iv by LC-MS analysis. The class given is ADME, organism-based.
Data set [17] can be described thus: Clearance in Swiss outbred mouse blood at 0.95 mg/kg, iv by LC-MS analysis. It is filed as ADME, organism-based.
Data set [18] deals with Plasmodium falciparum. Put plainly: Antiplasmodial activity against Plasmodium falciparum 3D7 infected in human erythrocyte assessed as intraerythrocytic growth inhibition incubated for 72 hrs by DAPI-staining based imaging analysis. It is filed as functional, organism-based. As to conditions: 3D7, 72 h. The essentials:
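P. falciparum 3D7 cultured in RPMI1640 with hypoxanthine, HEPES, 2.5 mg/mL AlbuMAX II and 5% human serum. Sorbitol-synchronized rings exposed 72 h at 37 °C under 5% CO2/5% O2, then DAPI-stained with saponin/Triton X-100 for 8 h in the dark. High-content imaging with spot detection. Duplicate points. Reference antimalarials run in each assay.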

The test system of data set [19] is Plasmodium falciparum. The data set can be described thus: Antimalarial activity against Plasmodium falciparum K1 harbouring Pf-crt, Pf-mdrl,Pf-dhfr, Pf-dhps mutated loci assessed as inhibition of parasite growth incubated for […] by [3H]hypoxanthine incorporation assay based liquid scintillation counting method. The class given is functional, organism-based. The essentials: as §1

For data set [20], the system named is Plasmodium falciparum. Put plainly: Antimalarial activity against Plasmodium falciparum 7G8 harbouring Pf-crt, Pf-mdrl,Pf-dhfr, Pf-dhps mutated loci assessed as inhibition of parasite growth incubated for […] by [3H]hypoxanthine incorporation assay based liquid scintillation counting method. It is filed as functional, organism-based. The essentials: as §1

Data set [21] concerns Plasmodium falciparum. Put plainly: Antimalarial activity against Plasmodium falciparum NF54 assessed as inhibition of parasite growth incubated for 72 hrs by [3H]hypoxanthine incorporation assay based liquid scintillation counting method.

In the case of `CCN(CC)CCCC(C)Nc1ccnc2cc(Cl)ccc12` (centres undefined) [CHLOROQUINE], the IC50 amounted to 10 nM with Plasmodium falciparum [1], 67 nM in the data set with Plasmodium falciparum [2] and 160 nM in the data set on Plasmodium falciparum [3].
Regarding `CCc1cccc(CNC(=O)c2nc3cccc(COCc4ccc(C(=O)O)cc4)c3c(=O)[nH]2)c1`, the figures for the inhibition in [4] and in data set [5] were 11.3% and 10.8%, respectively.
`CCc1cccc(CNC(=O)c2nc3cccc(COCc4ccc(C(=O)[O-])cc4)c3c(=O)[nH]2)c1.O.O.O.O.[Na+]`: the total exposure AUC(0-inf) in data set [6] stood at 3.7 µM·h; in [7], 6.9 µM·h; in data set [15], 1.1 µM·h. In addition, the bioavailability in data set [8] is 34%. In addition, in data set [9], the maximum concentration (Cmax) is 1700 nM. Also, the Tmax in data set [10] turned out to be 0.5 h. Also, the figures for the half-life in data set [11] and in data set [12] were 5.3 h and 3.2 h, respectively. Besides, the clearance in data set [13] was 9.5 mL/min/kg; in data set [16], 31 mL/min/kg; in [17], 57 mL/min/kg. Also, the Vd in data set [14] stood at 0.88 L/kg.
Take `C[C@H]1[C@H](OC(=O)CCC(=O)O)O[C@@H]2O[C@@]3(C)CC[C@H]4[C@H](C)CC[C@@H]1[C@@]24OO3` [ARTESUNATE]: the IC50 was found to be 0.6 nM with Plasmodium falciparum [18]; 6 nM in the data set with Plasmodium falciparum [1]; 4 nM in the data set on Plasmodium falciparum [19]; 3 nM in the data set with Plasmodium falciparum [20]; 2 nM in the data set on Plasmodium falciparum [2]; 4 nM with Plasmodium falciparum [3]. Besides, the IC50 in the data set with Plasmodium falciparum [21] stood at 6 nM.
